# Measurements from ChEMBL document CHEMBL3352586, “Pyridyl benzamides as a novel class of potent inhibitors for the kinetoplastid Trypanosoma brucei” (J Med Chem, 2014).
# Columns and labels:
# [1] = system: Trypanosoma brucei brucei; assay: Antimicrobial activity against bloodstream form of Trypanosoma brucei brucei 427 at 10 uM after 48 hrs by alamar blue assay; assay type: functional; settings: Trypanosoma brucei, 427, 48 h
# [2] = Kinetic solubility of the compound at 10 mg/ml at pH 2 by nephelometry; assay type: physicochemical; settings: buffer, read-out: Kinetic_solubility
# Outline: (§1)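 Kinetic solubility was read by nephelometry at pH 2 and pH 6.5 and reported as μg/mL ranges.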
# [3] = Kinetic solubility of the compound at 10 mg/ml at pH 6.5 by nephelometry; assay type: physicochemical; settings: buffer, read-out: Kinetic_solubility; outline: as §1
# [4] = Plasma protein binding in human […] by chromatographic method; assay type: ADME, cell-free; settings: read-out: PPB (converted)
# Outline: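 Human plasma protein binding was estimated by a chromatographic method.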
# [5] = Partition coefficient, log D of the compound at pH 7.4 by HPLC method; assay type: physicochemical; settings: octanol/water
# Outline: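 Distribution coefficient at pH 7.4 was measured chromatographically.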
# Liver microsome = assay: Intrinsic clearance in human liver microsomes at 1 uM after 60 mins by LC-MS analysis; assay type: ADME; settings: 1 h
# Outline: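 In vitro intrinsic clearance was measured in human liver microsomes and expressed per mg protein. A hepatic extraction ratio (E_H) was predicted from the in vitro data.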
# [6] = system: Trypanosoma brucei brucei; assay: Antimicrobial activity against bloodstream form of Trypanosoma brucei brucei 427 after 48 hrs by alamar blue assay; assay type: functional, organism-based; settings: Trypanosoma brucei, 427, 48 h
# [7] = Selectivity index, ratio of IC50 for HEK293 cells to IC50 for Trypanosoma brucei brucei 427; assay type: toxicity, cell-based; settings: human, read-out: Ratio IC50
# Plasmodium falciparum = assay: Antimicrobial activity against erythrocytic stage of Plasmodium falciparum NF54 infected in human washed RBC assessed as [3H]-hypoxanthine incorporation incubated for 48 hrs prior to [3H]-hypoxanthine addition measured after 24 hrs by liquid scintillation counting analysis; assay type: functional, organism-based
structure (smiles),measurement,setting,value
Cc1ccccc1C(=O)Nc1ccccc1,inhibition at 10 µM,[1],< 10%
Cc1cc(NC(=O)c2ccccc2C)no1,inhibition at 10 µM,[1],< 10%
Cc1ccccc1NC(=O)c1ccccn1,inhibition at 10 µM,[1],< 10%
Cc1ccccc1C(=O)Nc1ccc(Cl)cn1,inhibition at 10 µM,[1],< 10%
Cc1ccccc1C(=O)Nc1nncs1,inhibition at 10 µM,[1],< 10%
Cc1ccccc1C(=O)Nc1ccc(Br)cn1,inhibition at 10 µM,[1],< 10%
Cc1ccccc1C(=O)Nc1ccc(Br)c(C)n1,inhibition at 10 µM,[1],< 10%
Cc1ccccc1C(=O)Nc1nc[nH]n1,inhibition at 10 µM,[1],< 10%
O=C(Nc1ccccn1)c1ccccc1-c1ccccc1,inhibition at 10 µM,[1],< 10%
Cc1ccccc1C(=O)Nc1cccnn1,inhibition at 10 µM,[1],< 10%
Cc1ccccc1C(=O)Nc1ccc(C#CCC(C)C)cn1,inhibition at 10 µM,[1],12%
CCC/C=C/c1ccc(NC(=O)c2ccccc2C)nc1,inhibition at 10 µM,[1],19%
Cc1ccccc1C(=O)Nc1ccc(-c2ccccc2)cn1,inhibition at 10 µM,[1],11%
Cc1ccccc1C(=O)Nc1cccc(OCC(C)C)n1,inhibition at 10 µM,[1],< 10%
CCCCN(C(=O)c1ccccc1C)c1ccccn1,inhibition at 10 µM,[1],11%
CCCCCN(C(=O)c1ccccc1C)c1ccccn1,inhibition at 10 µM,[1],17%
O=C(Nc1ccccn1)c1ccccc1I,inhibition at 10 µM,[1],38%
O=C(Nc1ccccn1)c1ccccc1C(F)(F)F,inhibition at 10 µM,[1],< 10%
COc1cccnc1NC(=O)c1ccccc1C,inhibition at 10 µM,[1],< 10%
Cc1ccccc1C(=O)Nc1ncccc1C,inhibition at 10 µM,[1],34%
Cc1ccccc1C(=O)Nc1ncccc1F,inhibition at 10 µM,[1],< 10%
Cc1ccccc1C(=O)Nc1ncccn1,inhibition at 10 µM,[1],< 10%
same,solubility kinetic,[2],6.3 µg/mL
same,solubility kinetic,[3],6.3 µg/mL
same,fraction unbound,[4],0.024
same,logD,[5],3.9
Cc1ccccc1C(=O)Nc1cc(C#N)ccn1,solubility kinetic,[2],50 µg/mL
same,CLint,Liver microsome,82 µL/min/mg
same,solubility kinetic,[3],25 µg/mL
same,IC50,[6],2300 nM
same,fraction unbound,[4],0.359
same,logD,[5],2.8
Cc1ccccc1C(=O)Nc1cnccn1,inhibition at 10 µM,[1],35%
Cc1ccccc1C(=O)Nc1cc(Br)ccn1,IC50,[6],1800 nM
same,selectivity ratio,[7],> 41
Cc1ccccc1C(=O)Nc1cc(F)ccn1,IC50,[6],510 nM
same,selectivity ratio,[7],168
Cc1ccccc1C(=O)Nc1cc(C#CCC(C)C)ccn1,IC50,[6],1100 nM
same,selectivity ratio,[7],> 53
COc1ccc(NC(=O)c2ccccc2C)nc1,solubility kinetic,[2],> 100 µg/mL
same,CLint,Liver microsome,23 µL/min/mg
same,solubility kinetic,[3],12.5 µg/mL
same,IC50,[6],3800 nM
same,fraction unbound,[4],0.399
same,logD,[5],2.5
same,selectivity ratio,[7],> 22
Cc1ccc(NC(=O)c2ccccc2C)nc1,inhibition at 10 µM,[1],< 10%
Cc1ccccc1C(=O)Nc1ccncn1,inhibition at 10 µM,[1],< 10%
Cc1ccccc1C(=O)Nc1ccc(C#N)cn1,inhibition at 10 µM,[1],< 10%
same,solubility kinetic,[2],6.3 µg/mL
same,solubility kinetic,[3],6.3 µg/mL
same,fraction unbound,[4],0.025
same,logD,[5],3.9
COc1cccc(NC(=O)c2ccccc2C)n1,inhibition at 10 µM,[1],< 10%
Cc1cccc(NC(=O)c2ccccc2C)n1,inhibition at 10 µM,[1],< 10%
Cc1ccccc1C(=O)Nc1cccc(F)n1,inhibition at 10 µM,[1],< 10%
same,solubility kinetic,[2],> 100 µg/mL
same,CLint,Liver microsome,191 µL/min/mg
same,solubility kinetic,[3],> 100 µg/mL
same,fraction unbound,[4],0.33
same,logD,[5],3
Cc1ccccc1C(=O)Nc1cccc(C#N)n1,inhibition at 10 µM,[1],11%
Cc1ccccc1C(=O)Nc1cccc(Cl)n1,inhibition at 10 µM,[1],< 10%
Cc1ccccc1C(=O)Nc1cccc(Br)n1,inhibition at 10 µM,[1],< 10%
Cc1ccccc1C(=O)Nc1cccc(-c2ccccc2)n1,inhibition at 10 µM,[1],33%
Cc1ccccc1C(=O)Nc1cccc(C#CCC(C)C)n1,inhibition at 10 µM,[1],< 10%
CCC/C=C/c1cccc(NC(=O)c2ccccc2C)n1,IC50,[6],6000 nM
same,selectivity ratio,[7],> 3
Cc1ccccc1C(=O)Nc1cccc(C#Cc2ccccc2)n1,inhibition at 10 µM,[1],< 10%
Cc1ccccc1C(=O)Nc1cccc(O)n1,inhibition at 10 µM,[1],< 10%
Cc1ccccc1C(=O)Nc1cccc(N)n1,IC50,[6],4600 nM
same,selectivity ratio,[7],> 19
Cc1ccccc1C(=O)Nc1ccccc1C#N,inhibition at 10 µM,[1],< 10%
Cc1ccccc1C(=O)Nc1ccon1,inhibition at 10 µM,[1],< 10%
Cc1ccccc1C(=O)Nc1ncco1,inhibition at 10 µM,[1],< 10%
Cc1ccccc1C(=O)Nc1cc[nH]n1,inhibition at 10 µM,[1],< 10%
Cc1ccccc1C(=O)Nc1ncns1,inhibition at 10 µM,[1],< 10%
Cc1ccccc1C(=O)Nc1ccsc1,inhibition at 10 µM,[1],< 10%
Cc1ccccc1C(=O)N(C)c1ccccn1,inhibition at 10 µM,[1],18%
CCc1ccccc1C(=O)Nc1ccccn1,IC50,[6],2740 nM
same,selectivity ratio,[7],30
O=C(Nc1ccccn1)c1ccccc1F,inhibition at 10 µM,[1],35%
O=C(Nc1ccccn1)c1ccccc1Cl,inhibition at 10 µM,[1],44%
O=C(Nc1ccccn1)c1ccccc1OC(F)(F)F,inhibition at 10 µM,[1],13%
O=C(Nc1ccccn1)c1cccc(F)c1,IC50,[6],7330 nM
same,selectivity ratio,[7],11
Cc1c(Cl)cccc1C(=O)Nc1ccccn1,IC50,[6],630 nM
same,selectivity ratio,[7],132
Cc1c(Br)cccc1C(=O)Nc1ccccn1,IC50,[6],5700 nM
same,selectivity ratio,[7],15
Cc1cccc(C(=O)Nc2ccccn2)c1C,IC50,[6],3500 nM
same,selectivity ratio,[7],24
COc1cccc(C(=O)Nc2ccccn2)c1C,inhibition at 10 µM,[1],10%
Cc1ncccc1C(=O)Nc1ccccn1,inhibition at 10 µM,[1],21%
Cc1cc(F)ccc1C(=O)Nc1ccccn1,IC50,[6],1900 nM
same,selectivity ratio,[7],44
Cc1cc(Cl)ccc1C(=O)Nc1ccccn1,IC50,[6],1100 nM
same,selectivity ratio,[7],76
COc1ccc(C(=O)Nc2ccccn2)c(C)c1,inhibition at 10 µM,[1],< 10%
CCC/C=C/c1ccc(C(=O)Nc2ccccn2)c(C)c1,inhibition at 10 µM,[1],24%
Cc1cc(-c2ccccc2)ccc1C(=O)Nc1ccccn1,inhibition at 10 µM,[1],< 10%
Cc1ccc(F)cc1C(=O)Nc1ccccn1,inhibition at 10 µM,[1],< 10%
Cc1ccc(Br)cc1C(=O)Nc1ccccn1,inhibition at 10 µM,[1],< 10%
Cc1ccc(C)c(C(=O)Nc2ccccn2)c1,inhibition at 10 µM,[1],22%
COc1ccc(C)c(C(=O)Nc2ccccn2)c1,inhibition at 10 µM,[1],< 10%
Cc1ccncc1C(=O)Nc1ccccn1,inhibition at 10 µM,[1],< 10%
Cc1cccc(C)c1C(=O)Nc1ccccn1,inhibition at 10 µM,[1],< 10%
Cc1cccc(F)c1C(=O)Nc1ccccn1,inhibition at 10 µM,[1],45%
Cc1cccnc1C(=O)Nc1ccccn1,inhibition at 10 µM,[1],12%
Cc1ccnc(NC(=O)c2cccc(F)c2C)c1,solubility kinetic,[2],> 100 µg/mL
same,CLint,Liver microsome,237 µL/min/mg
same,solubility kinetic,[3],25 µg/mL
same,IC50,[6],830 nM
same,fraction unbound,[4],0.276
same,logD,[5],3.5
same,selectivity ratio,[7],100
Cc1c(C(=O)Nc2cc(Cl)ccn2)ccc(F)c1F,IC50,[6],530 nM
same,selectivity ratio,[7],160
Cc1c(F)cccc1C(=O)Nc1cc(F)ccn1,IC50,[6],100 nM
same,selectivity ratio,[7],851
Cc1c(C(=O)Nc2cc(F)ccn2)ccc(F)c1F,IC50,[6],190 nM
same,selectivity ratio,[7],450
COc1ccc(NC(=O)c2cccc(F)c2C)nc1,IC50,[6],2300 nM
same,selectivity ratio,[7],4
COc1ccc(NC(=O)c2ccc(F)cc2C)nc1,IC50,[6],2600 nM
same,selectivity ratio,[7],32
O=C(Nc1ccccn1)c1ccccc1,IC50,[6],9070 nM
same,selectivity ratio,[7],9.2
O=C(Nc1ccc2ccccc2n1)c1ccccc1-c1ccccc1,inhibition at 10 µM,[1],53%
Cc1ccc(NC(=O)c2cc(S(=O)(=O)NC(C)(C)C)ccc2C)nc1,inhibition at 10 µM,[1],12%
CCN(CC)CCCC(C)Nc1ccnc2cc(Cl)ccc12 (stereo unspecified) [CHLOROQUINE],EC50,Plasmodium falciparum,0.11 µg/mL
